In ChEMBL document CHEMBL1772938, “Optimization of 3-(phenylthio)quinolinium compounds against opportunistic fungal pathogens” (Eur J Med Chem, 2011):

Experiments:
[1] = tested on: Candida albicans; assay: Antimicrobial activity against Candida albicans ATCC 90028 by alamar blue assay; format: functional, organism-based
[2] = tested on: Cryptococcus neoformans; assay: Antimicrobial activity against Cryptococcus neoformans ATCC 90113 by CLSI method; format: functional
Procedure, shortened: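 C. neoformans in Sabouraud dextrose broth, inoculum per the 0.5 McFarland standard. Saline serial dilutions of DMSO samples were tested in duplicate, with a final top concentration of 20 μg/mL. OD 630 nm was read before and after incubation. IC50 was derived from % growth versus concentration. MIC was judged visually as the lowest concentration with no detectable growth. Amphotericin B served as the drug control.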

[3] = tested on: Pichia kudriavzevii; assay: Antimicrobial activity against Candida krusei ATCC 6258 by alamar blue assay; format: functional, organism-based
[4] = tested on: Nakaseomyces glabratus; assay: Antimicrobial activity against Candida glabrata ATCC 90030 by alamar blue assay; format: functional, organism-based
[5] = tested on: Candida albicans; assay: Antimicrobial activity against Candida albicans ATCC 90028 by CLSI method; format: functional
Procedure, shortened: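 C. albicans inoculum was made to the 0.5 McFarland standard in Sabouraud dextrose broth or RPMI 1640. Samples came from DMSO stocks serially diluted in saline, in duplicate, starting at a final 20 μg/mL. Plates were read at OD 630 nm before and after incubation. IC50 came from the % growth versus concentration plot; MIC was the lowest concentration with no visible growth. Included: growth, solvent and blank controls, plus amphotericin B.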

[6] = tested on: Cryptococcus neoformans; assay: Antimicrobial activity against Cryptococcus neoformans ATCC 90113 by alamar blue assay; format: functional, organism-based
[7] = tested on: Nakaseomyces glabratus; assay: Antimicrobial activity against Candida glabrata ATCC 90030 by CLSI method; format: functional
Procedure, shortened: (§1)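 Modified CLSI microdilution. DMSO samples were serially diluted in saline and tested in duplicate against inoculum adjusted by the 0.5 McFarland standard. The final test range started at 20 μg/mL. Plates were read before and after incubation. IC50 came from % growth versus concentration; MIC was the lowest concentration without visible growth. Growth, solvent, blank and amphotericin B controls were on each plate.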

[8] = tested on: Pichia kudriavzevii; assay: Antimicrobial activity against Candida krusei ATCC 6258 by CLSI method; format: functional; procedure, shortened: as §1
[9] = Selectivity index, ratio of TC50 for african green monkey Vero cells to IC50 for Cryptococcus neoformans ATCC 90113; format: toxicity, cell-based; settings: read-out: Selectivity Index
[10] = tested on: Vero; assay: Cytotoxicity against african green monkey Vero cells at 10 ug/ml after 48 hrs by neutral red assay; format: cell-based; settings: chlorocebus sabaeus
Procedure, shortened: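 VERO kidney cells were seeded at 25,000 cells/well and incubated 24 h. Samples were added up to 10 μg/mL and incubated a further 48 h. Viable cells were counted by neutral red uptake. IC50 came from growth-inhibition dose curves. Doxorubicin was the positive control and DMSO the vehicle control.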

[11] = tested on: Aspergillus fumigatus; assay: Antimicrobial activity against Aspergillus fumigatus ATCC 90906 by CLSI method; format: functional
Procedure, shortened: (§2)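 Modified CLSI broth microdilution. DMSO stocks were serially diluted in saline and run in duplicate. Inoculum was set by the 0.5 McFarland standard in YM broth for MIC, or in RPMI-1640 + 5% Alamar Blue for IC50. The top final concentration was 20 μg/mL. Fluorescence (544ex/590em) was read before and after incubation. IC50 was taken from % growth versus concentration; MIC was read visually as no blue-to-pink change.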

[12] = tested on: Aspergillus fumigatus; assay: Antimicrobial activity against Aspergillus fumigatus ATCC 90906 by alamar blue assay; format: functional, organism-based; procedure, shortened: as §2

SMILES | IC50 [1] [µg/mL] | MFC [2] [µg/mL] | MIC [2] [µg/mL] | IC50 [3] [µg/mL] | IC50 [4] [µg/mL] | MFC [5] [µg/mL] | MIC [5] [µg/mL] | IC50 [6] [µg/mL] | MFC [7] [µg/mL] | MIC [7] [µg/mL] | MFC [8] [µg/mL] | MIC [8] [µg/mL] | selectivity ratio [9] | Activity [10] | MFC [11] [µg/mL] | MIC [11] [µg/mL] | IC50 [12] [µg/mL]
FC(F)(F)c1ccc(Sc2cc3ccccc3[n+](CCCCCC3CCCCC3)c2)cc1.[I-] | 0.8 | 0.6 | 0.6 | 1.3 | 4.7 | 2.5 | 2.5 | 0.3 | 10 | 10 | 5 | 2.5 | > 33 | Non-toxic | > 20 | 2.5 | 1.7
Oc1ccc(Sc2cc3ccccc3[n+](CCCCCC3CCCCC3)c2)cc1.[I-] | 3.9 | 2.5 | 1.3 | 1.5 | > 20 | 20 | 10 | 0.7 | > 20 | > 20 | 5 | 5 | > 14 | Non-toxic | > 20 | 20 | 7.9
N#Cc1cccc(Sc2cc3ccccc3[n+](CCCCCC3CCCCC3)c2)c1.[I-] | 6.7 | 5 | 1.3 | 1.4 | 13 | 20 | 20 | 0.7 | 20 | 20 | 10 | 5 | > 14 | Non-toxic | > 20 | 20 | 19
